Reference: ChEMBL document CHEMBL1255501, “Heteroresistance of Cryptococcus gattii to fluconazole” (2010)
The source made the active and inactive calls. The rule behind the calls is not given here.

Columns and labels:
[1] = tested on: Cryptococcus gattii species complex; test: Antimicrobial activity against Cryptococcus gattii serotype B isolate NIH281 assessed as concentration required for heteroresistance; assay type: functional, Cryptococcus bacillisporus
In short: (§1)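 Fluconazole spot test: 10-fold serial dilutions of each single-colony-purified strain spotted on YPD agar alone and YPD agar with fluconazole at 4 to 128 μg/ml. The level of heteroresistance to fluconazole (LHF) is the lowest drug concentration at which minor resistant subpopulations emerge within the spot.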

[2] = tested on: Cryptococcus gattii species complex; test: Antimicrobial activity against Cryptococcus gattii serotype C isolate NIH298 assessed as heteroresistant isolates at 8 ug/ml; assay type: functional, Cryptococcus bacillisporus
In short: (§2)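 Cell suspensions of 1 × 10^3 to 4 × 10^3 CFU/ml were made in sterile saline and plated on plain YPD agar or YPD agar with various fluconazole concentrations. Plates were incubated at 30°C for 72 h, and the percentage of resistant subpopulation emerging was recorded.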

[3] = tested on: Cryptococcus gattii species complex; test: Antimicrobial activity against Cryptococcus gattii serotype B isolate RB-1 assessed as concentration required for heteroresistance; assay type: functional, Cryptococcus bacillisporus
[4] = tested on: Cryptococcus gattii species complex; test: Antimicrobial activity against Cryptococcus gattii serotype C isolate H0058-1-2023 assessed as heteroresistant isolates at 4 ug/ml; assay type: functional, Cryptococcus bacillisporus
In short: (§3)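 Population analysis: saline cell suspensions (1 × 103 to 4 × 10^3 CFU/ml) plated on plain YPD agar or YPD agar with various fluconazole concentrations; growth recorded after 72 h at 30°C; percentage of resistant subpopulation at each drug level calculated relative to drug-free plate growth.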

[5] = tested on: Cryptococcus gattii species complex; test: Antimicrobial activity against Cryptococcus gattii serotype C isolate NIH34 assessed as heteroresistant isolates at 16 ug/ml; assay type: functional, Cryptococcus bacillisporus; in short: as §2
[6] = tested on: Cryptococcus gattii species complex; test: Antimicrobial activity against Cryptococcus gattii serotype B isolate RB14 assessed as heteroresistant isolates at 32 ug/ml; assay type: functional, Cryptococcus bacillisporus; in short: as §3
[7] = tested on: Cryptococcus deuterogattii; test: Antimicrobial activity against Cryptococcus gattii serotype B isolate NIH444 assessed as heteroresistant isolates at 4 ug/ml; assay type: functional, Cryptococcus bacillisporus
In short: (§4)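 Population analysis: cells suspended in sterile saline at 1 × 10³ to 4 × 10³ CFU/ml and plated on plain YPD agar or YPD agar with various fluconazole concentrations. Plates incubated at 30°C for 72 h. The resistant subpopulation at each concentration is recorded as a percentage of the population.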

[8] = tested on: Cryptococcus gattii species complex; test: Antimicrobial activity against Cryptococcus gattii serotype B isolate RAM15 assessed as heteroresistant isolates at 16 ug/ml; assay type: functional, Cryptococcus bacillisporus; in short: as §3
[9] = tested on: Cryptococcus bacillisporus; test: Antimicrobial activity against Cryptococcus gattii serotype C isolate NIH191 assessed as concentration required for heteroresistance; assay type: functional
[10] = tested on: Cryptococcus gattii species complex; test: Antimicrobial activity against Cryptococcus gattii serotype C isolate NIH139 assessed as concentration required for heteroresistance; assay type: functional, Cryptococcus bacillisporus
[11] = tested on: Cryptococcus gattii species complex; test: Antimicrobial activity against Cryptococcus gattii serotype C isolate H0058-1-78 assessed as heteroresistant isolates at 32 ug/ml; assay type: functional, Cryptococcus bacillisporus; in short: as §3
[12] = tested on: Cryptococcus gattii species complex; test: Antimicrobial activity against Cryptococcus gattii serotype B isolate RB14 assessed as heteroresistant isolates at 8 ug/ml; assay type: functional, Cryptococcus bacillisporus; in short: as §3
[13] = tested on: Cryptococcus gattii species complex; test: Antimicrobial activity against Cryptococcus gattii serotype B isolate NIH189 assessed as heteroresistant isolates at 2 ug/ml; assay type: functional, Cryptococcus bacillisporus; in short: as §4
[14] = tested on: Cryptococcus deuterogattii; test: Antimicrobial activity against Cryptococcus gattii serotype B isolate NIH444 assessed as heteroresistant isolates at 2 ug/ml; assay type: functional, Cryptococcus bacillisporus; in short: as §4
[15] = tested on: Cryptococcus gattii species complex; test: Antimicrobial activity against Cryptococcus gattii serotype B isolate VPB572-058 assessed as heteroresistant isolates at 32 ug/ml; assay type: functional, Cryptococcus bacillisporus; in short: as §3
[16] = tested on: Cryptococcus gattii species complex; test: Antimicrobial activity against Cryptococcus gattii serotype B isolate NIH409 assessed as concentration required for heteroresistance; assay type: functional, Cryptococcus bacillisporus; in short: as §1
[17] = tested on: Cryptococcus bacillisporus; test: Antimicrobial activity against Cryptococcus gattii serotype C isolate NIH191 assessed as heteroresistant isolates at 16 ug/ml; assay type: functional; in short: as §3
[18] = tested on: Cryptococcus gattii species complex; test: Antimicrobial activity against Cryptococcus gattii serotype B isolate RB-9 assessed as concentration required for heteroresistance; assay type: functional, Cryptococcus bacillisporus
[19] = tested on: Cryptococcus gattii species complex; test: Antimicrobial activity against Cryptococcus gattii serotype C isolate NIH178 assessed as concentration required for heteroresistance; assay type: functional, Cryptococcus bacillisporus
[20] = tested on: Cryptococcus gattii species complex; test: Antimicrobial activity against Cryptococcus gattii serotype B isolate B5765 assessed as heteroresistant isolates at 8 ug/ml; assay type: functional, Cryptococcus bacillisporus; in short: as §4
[21] = tested on: Cryptococcus gattii species complex; test: Antimicrobial activity against Cryptococcus gattii serotype B isolate NIH200 assessed as concentration required for heteroresistance; assay type: functional, Cryptococcus bacillisporus; in short: as §1
[22] = tested on: Cryptococcus deuterogattii; test: Antimicrobial activity against Cryptococcus gattii serotype B isolate NIH444 assessed as heteroresistant isolates at 16 ug/ml; assay type: functional, Cryptococcus bacillisporus; in short: as §4
[23] = tested on: Cryptococcus gattii species complex; test: Antimicrobial activity against Cryptococcus gattii serotype B isolate B3939 assessed as heteroresistant isolates at 4 ug/ml; assay type: functional, Cryptococcus bacillisporus; in short: as §4
[24] = tested on: Cryptococcus gattii species complex; test: Antimicrobial activity against Cryptococcus gattii serotype B isolate RB22 assessed as heteroresistant isolates at 2 ug/ml; assay type: functional, Cryptococcus bacillisporus; in short: as §3
[25] = tested on: Cryptococcus gattii species complex; test: Antimicrobial activity against Cryptococcus gattii serotype B isolate VPB572-058 assessed as heteroresistant isolates at 16 ug/ml; assay type: functional, Cryptococcus bacillisporus; in short: as §3
[26] = tested on: Cryptococcus gattii species complex; test: Antimicrobial activity against fluconazole-resistant Cryptococcus gattii serotype B isolate RB14 at 256 ug/ml; assay type: functional, organism-based; conditions: Cryptococcus bacillisporus

Question: Which Activity [1] does the source give for OC(Cn1cncn1)(Cn1cncn1)c1ccc(F)cc1F [FLUCONAZOLE] here?
Answer: 4 µg/mL

Question: And the Activity [2]?
Answer: 100%

Question: And the Activity [3]?
Answer: 32 µg/mL

Question: What about the Activity [4] of the same molecule?
Answer: 100%

Question: And the Activity [5]?
Answer: 0.22%

Question: And the Activity [6]?
Answer: 0.8%

Question: And the Activity [7]?
Answer: 100%

Question: And the Activity [8]?
Answer: 100%

Question: And the Activity [9]?
Answer: 32 µg/mL

Question: And the Activity [10]?
Answer: 32 µg/mL

Question: And the Activity [11]?
Answer: 2.3%

Question: And the Activity [12]?
Answer: 100%

Question: And the Activity [13]?
Answer: 100%

Question: And the Activity [14]?
Answer: 100%

Question: And the Activity [15]?
Answer: 1.6%

Question: And the Activity [16]?
Answer: 32 µg/mL

Question: And the Activity [17]?
Answer: 100%

Question: What about the Activity [18] of the same molecule?
Answer: 32 µg/mL

Question: And the Activity [19]?
Answer: 32 µg/mL

Question: And the Activity [20]?
Answer: 100%

Question: What about the Activity [21] of the same molecule?
Answer: 4 µg/mL

Question: And the Activity [22]?
Answer: 100%

Question: What about the Activity [23] of the same molecule?
Answer: 100%

Question: And the Activity [24]?
Answer: 100%

Question: What about the Activity [25] of the same molecule?
Answer: 100%

Question: What about the Activity [26] of the same molecule?
Answer: inactive
